Experiment [1] is described as follows: Resistance index (IC50 of MCF7 resistant cell line/IC50 of MCF7 sensitive cell line). The format is functional, Homo sapiens.
Experiment [2] has as its system MCF7. The experiment is described as follows: Cytotoxic potency in MCF7 human mammary carcinoma cell line after 72 hr exposure by SRB test. It is filed as functional, cell-based. The note with it: MCF7, 72 h. An outline of the steps:
(§1)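 Monolayers grown in RPMI-1640 with 5% FCS, 5% NuSerum IV, 20 mM Hepes, 2 mM L-glutamine, 37 °C, 5% CO2. 800–1500 cells/well attached 15–18 h, then given 10 concentrations over a 5-log range (DMSO stock diluted in RPMI/10 mM Hepes) for 72 h. Cells TCA-fixed, sulforhodamine B stained, OD 570 nm. IC50 from Sigmoid-Emax nonlinear regression; means of ≥3 independent experiments ± SE.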
(In general: Sulforhodamine B stains cellular protein and so reports cell mass.)

The subject of experiment [3] is MCF7-DOX. In words: Cytotoxic potency in doxorubicin resistant MCF7 cell line after 72 hr exposure by SRB test. The note with it: Homo sapiens. The format is functional, cell-based. A digest of the protocol:
as §1

pIC50: −log10 of the molar value.

In general, pIC50 refers to the negative decadic logarithm of the IC50, by convention in mol/L. Read a low pIC50 as a large IC50. Consider `CC(=O)O[C@H]1C(=O)[C@@]2(C)[C@H]([C@H](OC(=O)c3ccccc3)[C@]3(O)C[C@H](OC(=O)[C@H](O)[C@@H](NC(=O)c4ccccc4)c4ccccc4)C(C)=C1C3(C)C)[C@]1(OC(C)=O)CO[C@@H]1C[C@@H]2O` [PACLITAXEL], for which the “Ratio IC50” value in experiment [1] turned out to be 975. Also, the values for the negative logarithm of the IC50 (pIC50) in experiment [2] and in experiment [3] were 9.22 and 6.23, respectively.
The corresponding values for `COc1cccc(C(=O)O[C@H]2[C@H]([C@]3(OC(C)=O)CO[C@@H]3CCO)/C(C)=C(/O)C(=O)C3=C(C)[C@@H](OC(=O)[C@H](O)[C@H](CC(C)C)NC(=O)OC(C)(C)C)[C@@H]4OC(=O)O[C@]42C3(C)C)c1` are 240, 9.30 and 6.92.
In the case of `COc1cccc(C(=O)O[C@H]2[C@@H]3[C@]4(OC(C)=O)CO[C@@H]4C[C@H](O)[C@@]3(C)C(=O)[C@H](OC(C)=O)C3=C(C)[C@@H](OC(=O)[C@H](O)[C@H](CC(C)C)NC(=O)OC(C)(C)C)[C@@H]4OC(=O)O[C@]42C3(C)C)c1`, in experiment [1], the “Ratio IC50” value is reported as 17. The pIC50 in experiment [2] is 9.62; in experiment [3], 8.40.
The corresponding values for `CC(=O)O[C@@]1([C@@H]2/C(C)=C(/O)C(=O)C3=C(C)[C@@H](OC(=O)[C@H](O)[C@H](CC(C)C)NC(=O)OC(C)(C)C)C[C@@](O)([C@H]2OC(=O)c2ccccc2)C3(C)C)CO[C@@H]1CCO` are 93, 7.95 and 5.98.
For `CC(=O)O[C@H]1C(=O)[C@@]2(C)[C@H]([C@H](OC(=O)c3ccccc3)[C@]34OC(=O)O[C@H]3[C@H](OC(=O)[C@H](O)[C@H](CC(C)C)NC(=O)OC(C)(C)C)C(C)=C1C4(C)C)[C@]1(OC(C)=O)CO[C@@H]1C[C@@H]2O` [ORTATAXEL], in experiment [1], the “Ratio IC50” value is reported as 20. For the same compound, the values for the pIC50 in experiment [2] and in experiment [3] were 8.80 and 7.49, respectively.

The values are drawn from ChEMBL document CHEMBL1141208, “Synthesis and biological evaluation of methoxylated analogs of the newer generation taxoids IDN5109 and IDN5390” (Bioorg Med Chem Lett, 2005).
